Source: PubChem BioAssay
Activity calls are given as the source filed them.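 The calls were made as follows, unless noted: active = mean duplicate potentiation above the buffer control mean plus 5 SD of buffer wells; inactive = the rest.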

What was measured:
[1] = thallium flux activation in parental CHO cells, counter-screen for KCNQ1 potentiator project (AID 493006;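 active = duplicate-averaged activation above buffer control mean plus 5 SD of those controls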;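 as to activation: fluorescence ratio of max minus min over baseline after K+ and Tl+ depolarization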); conditions: parental CHO-K1 cells, FluxOR thallium flux, at 10 µM; hits give high values
Summary of the method: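 Material: untransfected host CHO-K1 cells with FluxOR thallium dye. Timing: overnight 37 °C plating, 90 min RT dye, 20 min compound. Detection: kinetic FluxOR fluorescence, 10 s baseline, 110 s after stimulus. Read-out basis: max-minus-min fluorescence over baseline, percent of buffer-to-R-L3 span. Replicates: duplicate wells per compound, percent values averaged.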

[2] = target: Potassium voltage-gated channel subfamily KQT member 1 (Homo sapiens) (UniProt P51787); test: KCNQ1 potassium channel potentiators, confirmation, FluxOR thallium flux, CHO cells, duplicates (AID 493007;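 active = potentiation averaged over duplicate wells exceeding buffer-only control mean by more than 3 SD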;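 as to outcome: cells depolarized by a potassium plus thallium sulfate stimulus after compound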); conditions: KCNQ1 cell line, FluxOR thallium flux fluorescence, at 10 µM; hits give high values, % of reference activator effect, buffer zero
Chain of Potassium voltage-gated channel subfamily KQT member 1 (Homo sapiens) (P51787 whole entry, looked up): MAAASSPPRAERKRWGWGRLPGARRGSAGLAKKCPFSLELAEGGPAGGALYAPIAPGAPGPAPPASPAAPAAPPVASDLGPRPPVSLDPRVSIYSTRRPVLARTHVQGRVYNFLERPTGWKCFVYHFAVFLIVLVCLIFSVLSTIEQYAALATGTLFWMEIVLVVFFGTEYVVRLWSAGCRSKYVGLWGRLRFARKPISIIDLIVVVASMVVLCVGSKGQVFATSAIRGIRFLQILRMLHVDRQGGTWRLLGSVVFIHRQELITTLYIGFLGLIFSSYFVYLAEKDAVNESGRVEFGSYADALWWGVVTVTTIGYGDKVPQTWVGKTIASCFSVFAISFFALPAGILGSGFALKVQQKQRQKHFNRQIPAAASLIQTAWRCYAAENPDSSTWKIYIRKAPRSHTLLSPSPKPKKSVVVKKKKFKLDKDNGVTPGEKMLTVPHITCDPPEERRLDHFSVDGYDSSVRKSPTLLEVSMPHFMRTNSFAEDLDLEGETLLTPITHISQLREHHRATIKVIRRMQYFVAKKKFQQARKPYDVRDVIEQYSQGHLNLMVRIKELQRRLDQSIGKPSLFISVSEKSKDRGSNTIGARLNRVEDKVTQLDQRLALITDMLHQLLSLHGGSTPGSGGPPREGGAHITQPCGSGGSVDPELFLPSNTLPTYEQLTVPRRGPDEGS
Summary of the method: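 Test system – KCNQ1-expressing CHO cell line · Incubation – FluxOR dye loading 90 min, compound exposure 20 min, room temperature · Detection – FluxOR Tl+ flux fluorescence, 10 s baseline plus 110 s recording · Controls – buffer-only wells as 0% and R-L3 activator as 100%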

[3] = target: Potassium voltage-gated channel subfamily KQT member 2 (Rattus norvegicus) (UniProt O88943); test: rat KCNQ2 channel potentiation, selectivity assay for KCNQ1 potentiator project, KCNQ2-CHO-K1 cells (AID 493009); conditions: FluxOR thallium flux fluorescence, at 10 µM; hits give high values, scaled: buffer 0, activator control 100;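 also: assay conditions were tuned for KCNQ1 rather than KCNQ2 modulators; signal is max minus min fluorescence divided by baseline after thallium stimulus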
Chain of Potassium voltage-gated channel subfamily KQT member 2 (Rattus norvegicus) (O88943 whole entry, looked up): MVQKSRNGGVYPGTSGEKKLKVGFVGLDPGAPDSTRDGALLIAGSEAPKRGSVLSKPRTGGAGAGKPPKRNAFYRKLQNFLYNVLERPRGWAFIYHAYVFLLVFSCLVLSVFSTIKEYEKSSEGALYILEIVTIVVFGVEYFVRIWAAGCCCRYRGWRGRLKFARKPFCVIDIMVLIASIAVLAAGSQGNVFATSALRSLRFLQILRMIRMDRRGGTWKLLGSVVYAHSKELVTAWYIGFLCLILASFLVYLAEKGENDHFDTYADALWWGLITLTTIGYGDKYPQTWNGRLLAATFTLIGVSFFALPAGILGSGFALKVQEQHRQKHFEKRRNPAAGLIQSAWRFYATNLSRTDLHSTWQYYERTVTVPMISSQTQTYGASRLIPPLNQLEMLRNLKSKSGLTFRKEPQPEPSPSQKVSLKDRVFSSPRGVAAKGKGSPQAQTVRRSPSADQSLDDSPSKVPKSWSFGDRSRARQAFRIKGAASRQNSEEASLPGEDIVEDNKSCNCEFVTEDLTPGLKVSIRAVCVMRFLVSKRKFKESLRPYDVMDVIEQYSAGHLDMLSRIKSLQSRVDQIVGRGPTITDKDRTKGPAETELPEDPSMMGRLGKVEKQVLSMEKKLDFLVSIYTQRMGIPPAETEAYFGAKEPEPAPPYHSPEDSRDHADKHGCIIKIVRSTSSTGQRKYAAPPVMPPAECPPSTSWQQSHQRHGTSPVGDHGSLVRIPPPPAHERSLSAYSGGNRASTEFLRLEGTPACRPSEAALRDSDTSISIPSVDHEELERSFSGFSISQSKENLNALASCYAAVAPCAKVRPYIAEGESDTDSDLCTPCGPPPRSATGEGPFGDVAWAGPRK

[4] = target: Potassium voltage-gated channel subfamily KQT member 1 (Homo sapiens) (UniProt P51787); test: KCNQ1 channel current potentiators, confirmation, orthogonal assay for KCNQ1 potentiator project, IonWorks patch clamp, KCNQ1-CHO cells (AID 493184;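 active = current rise at least 3 SD above the untreated control mean in each of two repeat wells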); conditions: automated patch clamp current, at 10 µM; hits give high values
Summary of the method: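 Read-out: Percent current increase versus pre-compound level | Assay system: CHO cells carrying KCNQ1 | Measured by: Automated perforated-patch electrophysiology | Medium: External bath solution at pH 7.4 | Dosing: One dose, 10 µM final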

SMILES | activation [1] | potentiation [2] | potentiation [3] | outcome [4] | outcome [1] | outcome [2] | outcome [3]
COc1ccc(C(=O)NC(=S)N(Cc2ccccc2)Cc2ccccc2)cc1 | 385% (active) | 168% (active) | 436% (active) | inactive |  |  | 
COc1ccc(OC)c(NC(=O)C(=O)NNC(=O)COc2ccc(Br)cc2C)c1 | 520% (active) | 346% (active) | 614% (active) | inactive |  |  | 
COc1ccc(OC)c(-c2cc(C(=O)N3CCN(c4ccccc4)CC3)no2)c1 |  |  |  | inactive | inactive | inactive | inactive
C[C@@H](NC(=O)[C@@H]1Cc2ccccc2CN1)C(=O)NC1CCCC1 |  |  |  | inactive | inactive | inactive | inactive
S=c1nc(-c2ccccc2)[nH]n1-c1ccccc1 | 504% (active) | 210% (active) | 532% (active) | inactive |  |  | 
COc1ccc(C)cc1-n1c(SCC(=O)Nc2cc(C)on2)nc2ccccc2c1=O |  |  |  | inactive | inactive | inactive | inactive
COc1cccc(OC)c1C(=O)Nc1cccc(-c2ccc3nncn3n2)c1 |  |  |  | inactive | inactive | inactive | inactive
CCC1=NN(C(=O)c2ccc(Br)cc2)C(O)(c2ccccc2)C1 (stereo not given) |  |  |  | inactive | inactive | inactive | inactive
CCOC(=O)c1c(NC(=S)NCC2CCCO2)sc(C)c1C (stereo not given) |  |  |  | inactive | inactive | inactive | inactive
CSC(=S)N/N=C(\C)c1ccccc1 | 246% (active) | 50.5% (active) | 283% (active) | inactive |  |  | 
O=C(NC(=S)N1CCN(c2ccc(F)cc2)CC1)c1cccs1 | 274% (active) | 84.5% (active) | 338% (active) | inactive |  |  | 
CC(C)(C)c1cc(C(=O)NNC(=O)c2ccc(Cl)cc2)no1 | 200% (active) | 86.5% (active) | 257% (active) | inactive |  |  | 
COc1ccc(C(=O)On2c(-c3ccc(Br)cc3)nc3ccccc3c2=O)cc1 |  |  |  | inactive | inactive | inactive | inactive
CCCCn1c(-c2csc3c2CCC(C)C3)n[nH]c1=S (stereo not given) | 145% (active) | 75.5% (active) | 150% (active) | inactive |  |  | 
COc1cccc(NC(=O)c2cncs2)c1 |  |  |  | inactive | inactive | inactive | inactive
CCOC(=O)C(C)Oc1cccc2c(=O)n(CC(=O)NCc3ccc4c(c3)OCO4)ccc12 (stereo not given) |  |  |  | inactive | inactive | inactive | inactive
CCOC(=O)C1=C(O)c2ccccc2C(=O)/C1=C\c1ccc(CC)cc1 | 177% (active) | 114% (active) | 156% (active) | inactive |  |  | 
Cc1cc(C)c2nc(NC(=O)c3cc(C)on3)sc2c1 | 174% (active) | 36% (active) | 166% (active) | inactive |  |  | 
Cc1ccc(C(C(=O)NC2CCCCC2)N(Cc2cccnc2)C(=O)C2COc3ccccc3O2)o1 (stereo not given) |  |  |  | inactive | inactive | inactive | inactive
O=C(NCCCn1ccnc1)c1cc(C2CC2)on1 |  |  |  | inactive | inactive | inactive | inactive

SMILES | activation [1] | potentiation [2] | potentiation [3] | outcome [4] | outcome [1] | outcome [2] | outcome [3]
C=CCn1c(O)c(N=NC(=S)Nc2ccc(OC)c(Cl)c2)c2ccccc21 | 191% (active) | 57% (active) | 215% (active) | inactive |  |  | 
Fc1cccc2sc(Nc3nnc(-c4ccco4)o3)nc12 | 354% (active) | 100% (active) | 381% (active) | inactive |  |  | 
O=C(COc1ccccc1Cl)N(Cc1cccs1)C1CCS(=O)(=O)C1 (stereo not given) |  |  |  | inactive | inactive | inactive | inactive
Oc1cccc2ccc(Nc3ccccn3)nc12 |  |  |  | inactive | inactive | inactive | inactive
CCc1ccc(/C=N/NC(=O)Cc2cccn2C)cc1 |  |  |  | inactive | inactive | inactive | inactive
CCCCc1nc2sc3c(SCCN(C)C)ncnc3c2c2c1CCC2 | 207% (active) | 122% (active) | 183% (active) | inactive |  |  | 
CC1(N2CCCCC2)CC2(O)C(=[N+]1[O-])CCC/C2=N\O (stereo not given) |  |  |  | inactive | inactive | inactive | inactive
S=c1nc(Cc2ccc(Cl)cc2)[nH]c2ccccc12 | 372% (active) | 148% (active) | 350% (active) | inactive |  |  | 
Cc1cc(C(=O)OCC(=O)NCc2ccco2)c(C)n1-c1ccc(F)cc1 | 283% (active) | 116% (active) | 323% (active) | inactive |  |  | 
CCOC(=O)c1sc2ncnc(NCc3ccco3)c2c1C | 332% (active) | 152% (active) | 358% (active) | inactive |  |  | 
CSC(=S)N/N=C(\C)c1ccc(Br)cc1 | 309% (active) | 132% (active) | 258% (active) | inactive |  |  | 
Oc1ccc(CN2CCCCC2)c2cccnc12 | 170% (active) | 47% (active) | 144% (active) | inactive |  |  | 
CC(C)CSC1=NSC2=NC(=O)/C(=C\c3ccccc3)C(=N)N12 | 198% (active) | 58% (active) | 204% (active) | inactive |  |  | 
COc1cc2c(cc1OC)C(C)N(C(=S)NC(=O)c1ccccc1)CC2 (stereo not given) | 141% (active) |  |  | inactive |  | inactive | inactive
COCCOC(=O)N/C=C\c1nc2ccccc2c(=O)[nH]1 |  |  |  | inactive | inactive | inactive | inactive
Cc1cccc(NC(=O)CSc2ccc3nnc(-c4cccnc4)n3n2)c1 |  |  |  | inactive | inactive | inactive | inactive
COc1ccc(N/C=C/C(=O)c2cc(OC)c(OC)c(OC)c2)cc1 | 366% (active) | 188% (active) | 365% (active) | inactive |  |  | 
O=C1NC(=S)S/C1=C\c1ccc2ccccc2c1 | 234% (active) | 82% (active) | 218% (active) | inactive |  |  | 
CC1CCCCC1NC(=S)NC(=O)c1cccs1 (stereo not given) | 181% (active) | 100% (active) | 300% (active) | inactive |  |  | 
O=C(NC(=S)N1CCCCCC1)c1ccccc1 |  |  |  | inactive | inactive | inactive | inactive

SMILES | activation [1] | potentiation [2] | potentiation [3] | outcome [4] | outcome [1] | outcome [2] | outcome [3]
COc1cccc(C(=O)NC(=S)Nc2ccc3c4c(cccc24)CC3)c1 |  | 25.5% (active) |  | inactive | inactive |  | inactive
CC(=O)Nc1cc(NC(C)=O)cc(C(=O)OC(C)C(=O)Nc2ccc(S(=O)(=O)N3CCCC3)cc2)c1 (stereo not given) | 224% (active) | 54% (active) | 216% (active) | inactive |  |  | 
O=c1c2ccccc2[nH]c(=S)n1CCc1ccccc1 | 159% (active) |  |  | inactive |  | inactive | inactive
C=C1CCN(c2ccc(C(=O)NCc3ccc(C)cc3)cc2[N+](=O)[O-])CC1 | 164% (active) | 19.5% (active) |  | inactive |  |  | inactive
CCOC(=O)c1sc(NN=C(C(=O)OC)C(=O)OC)c(C(=O)OCC)c1C | 185% (active) | 74.5% (active) | 208% (active) | inactive |  |  | 
O=C(NNC(=O)c1ccc(Cl)c(Cl)c1)c1ccncc1 |  | 18.5% (active) |  | inactive | inactive |  | inactive
COc1ccc(-c2csc(NC(=S)NC(=O)c3cccs3)n2)cc1OC |  | 40% (active) | 216% (active) | inactive | inactive |  | 
Cc1ccc(OCC(=O)NNC(=O)C(=O)NC(C)(C)C)cc1 | 170% (active) | 43% (active) | 176% (active) | inactive |  |  | 
CSc1nsc(SCC(=O)Nc2ccccc2)n1 |  |  |  | inactive | inactive | inactive | inactive
Cc1cccc(NC(=O)C(=O)NNC(=O)c2ccc(C(C)(C)C)cc2)c1 | 485% (active) | 179% (active) | 483% (active) | inactive |  |  | 
Cc1cc(C)n(CC(=O)N2CCCC(N3CCN(c4ccccc4C)CC3)C2)n1 (stereo not given) | 174% (active) | 79% (active) | 206% (active) | inactive |  |  | 
CN(C)CC1CCCCC1OC(=O)/C=C/c1ccc(Cl)cc1Cl (stereo not given) |  |  |  | inactive | inactive | inactive | inactive
CCCN(Cc1ccccc1)C(=S)NC(=O)c1ccccc1[N+](=O)[O-] | 430% (active) | 177% (active) | 452% (active) | inactive |  |  | 
COc1ccc(N2CCN(S(=O)(=O)c3ccc(OC)c(C(=O)N4CCCCC4)c3)CC2)cc1 |  |  |  | inactive | inactive | inactive | inactive
CCOC(=O)Cc1cc(=O)n2[nH]c(C)c(-c3ccc(Cl)cc3)c2n1 |  |  |  | inactive | inactive | inactive | inactive
CCC1(c2ccccc2)NC(=S)N(c2ccc(C)cc2)N1 (stereo not given) | 392% (active) | 198% (active) | 522% (active) | inactive |  |  | 
Cc1nc2ccccc2c(N)c1C(=O)/C=C/c1ccccc1 |  |  |  | inactive | inactive | inactive | inactive
O=C(NC(=S)NCCc1ccccc1)c1cccc(Cl)c1 | 182% (active) | 141% (active) | 342% (active) | inactive |  |  | 
O=C(Nc1nccs1)c1ccc(-c2ccc(F)c(Cl)c2)o1 |  |  |  | inactive | inactive | inactive | inactive
CCC1CCC2(CC1)NC(CO)(CO)CO2 (stereo not given) |  |  |  | inactive | inactive | inactive | inactive
